# Results from different studies.
# Each line is one published result; the experiments were not run side by side.
# RAF1: RAF proto-oncogene serine/threonine-protein kinase (RAF1, Homo sapiens, UniProt P04049)
# RAF1 Y340D/Y341D: RAF proto-oncogene serine/threonine-protein kinase (RAF1, Homo sapiens, UniProt P04049, Y340D/Y341D)
SMILES,target,effect on,mode,technique,concentration,endpoint,result
Cc1nn(C)cc1-c1nc2c(N3CCN(Cc4ccc(Cl)cc4)CC3)c(Cl)cnc2[nH]1,RAF1,binding,,competition with immobilised ligand,1 µM,remaining binding,69%
Cn1cc(-c2cccc(N3CCc4c(sc5c4CC(C)(C)C5)C3=O)c2CO)cc(Nc2ccncn2)c1=O,RAF1 Y340D/Y341D,enzyme activity,inhibitor,,1 µM,inhibition,10%
Nc1ncc(-c2nc(N3CCOCC3)nc(N3CCOCC3)n2)c(C(F)F)n1,RAF1,binding,,competition with immobilised ligand,10 µM,remaining binding,98%
Cn1cc(-c2cc(F)cc(N3CCn4c(cc5c4CCCC5)C3=O)c2CO)cc(Nc2ccc(N3CCN(C4COC4)CC3)cn2)c1=O,RAF1 Y340D/Y341D,enzyme activity,inhibitor,,0.1 µM,inhibition,5%
Cn1cncc1[C@](O)(COc1ccc(C#N)cc1-c1ccc(OC(F)(F)F)cc1)c1ccc(C#N)cc1,RAF1,cell-free assay,,competition with immobilised ligand,1 µM,remaining binding,100%
C#Cc1n[nH]c2c(-c3cn(C(C)c4ccccn4)c(=O)[nH]c3=O)cc(F)cc12 (stereo not shown),RAF1 Y340D/Y341D,enzyme activity,inhibitor,,1 µM,inhibition,15.5%
CC(C)(C)c1cc(C=C(C#N)C#N)cc(Br)c1O,RAF1,enzyme activity,inhibitor,,0.5 µM,remaining activity,104%
C#Cc1n[nH]c2c(-c3cn([C@@H](C)c4ccccc4)c(=O)[nH]c3=O)cc(F)cc12,RAF1 Y340D/Y341D,enzyme activity,inhibitor,,0.1 µM,inhibition,4.4%
O=c1[nH]c2ccccc2n1C1CCN(Cc2ccc(-c3[nH]c4cc5ncnc5cc4nc3-c3ccccc3)cc2)CC1,RAF1,cell-free assay,,,0.5 µM,remaining signal,94.7%
COc1ncccc1-c1cnn2ccc(N3CCN(C(=O)OC(C)C)CC3)nc12,RAF1,binding,,competition with immobilised ligand,1 µM,remaining binding,60%
